Results from ChEMBL document CHEMBL1139924, “The structure-activity relationship of the series of non-peptide small antagonists for p56lck SH2 domain” (Bioorg Med Chem, 2007).
Active and inactive are the calls of the source. The calls are words filed in the database; no cut-off is given here.

How the values were obtained:
[1] = Inhibition of p56lck SH2 domain by ELISA; parameters: species or system Homo sapiens
Procedure, shortened: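 Competitive ELISA. Compound plus GST-p56lck SH2 fusion (100 ng/ml) incubated 1 h at room temperature, in duplicate wells. Bound protein detected with rabbit anti-GST, then HRP anti-rabbit and TMB, acid-stopped, A450. Ac-pYEEIE control peptide; IC50 reported.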

Jurkat [2] = experiment: Inhibition of Jurkat cell activation assessed as blocking of T-cell antigen receptor-induced IL-2 expression at 10 uM by luciferase assay; format: functional; conditions: Homo sapiens
Procedure, shortened: (§1)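 Jurkat T cells (2 × 10⁶) transfected with 2 µg IL-2-luciferase reporter by lipofection. Compounds added 2 h before activation and kept present throughout 16 h stimulation with plate-coated anti-CD3 mAb (5 µg/ml, UCHT1) or […] plus ionomycin (0.5 µg/ml). Cells then washed, lysed and read for luciferase by luminometry. Three independent experiments in duplicate. Cyclosporin A positive control.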

[3] = Partition coefficient, log P of the compound; format: physicochemical; conditions: octanol/water
Procedure, shortened: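 Shake-flask partition. Compound at 1 mM final in 1-octanol/water with an equal volume of 1-octanol/water added, vortexed 30 min. P is the octanol concentration divided by the aqueous concentration. Three independent experiments in duplicate.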

Jurkat [4] = experiment: Inhibition of Jurkat cell activation assessed as blocking of T-cell antigen receptor-induced IL-2 expression at 30 uM by luciferase assay; format: functional; conditions: Homo sapiens; procedure, shortened: as §1

| SMILES | IC50 [1] | logP [3] | inhibition at 10 µM (Jurkat [2]) | Activity (Jurkat [4]) | inhibition at 30 µM (Jurkat [4]) |
| --- | --- | --- | --- | --- | --- |
| COC(=O)[C@@H](Cc1ccc(OC)c(OC)c1)NC(=O)/C=C/c1ccc(O)c(O)c1 | > 500 µM | 1.53 | 9.4% |  |  |
| O=C(CCc1ccc(O)c(O)c1)N[C@H](Cc1ccc(O)c(O)c1)C(=O)O | 13 µM | 0.493 | 0% |  |  |
| CCCOC(=O)[C@@H](Cc1ccc(O)c(O)c1)OC(=O)/C=C/c1ccc(O)c(O)c1 | 145 µM | 1.52 | 87.5% |  |  |
| COC(=O)[C@@H](Cc1ccc(O)c(O)c1)OC(=O)/C=C/c1ccc(O)c(O)c1 [METHYL ROSMARINATE] | 80 µM | 1.48 | 54.7% | Active |  |
| O=C(/C=C/c1ccc(O)c(O)c1)N[C@H](Cc1ccc(O)c(O)c1)C(=O)O | 20 µM | 0.758 | 10.3% |  |  |
| COC(=O)[C@@H](Cc1ccc(O)c(O)c1)NC(=O)/C=C/c1ccc(OC)c(O)c1 | > 500 µM | 1.37 | 5.4% |  |  |
| O=C(O)/C=C/c1ccc(O)c(O)c1 [CAFFEIC ACID] | > 500 µM |  | 2% |  |  |
| COC(=O)CCCCCNC(=O)[C@@H](Cc1ccc(O)c(O)c1)OC(=O)/C=C/c1ccc(O)c(O)c1 | > 500 µM | 1.68 | 29.4% |  |  |
| COC(=O)[C@@H](Cc1ccc(O)c(O)c1)NC(=O)c1ccc(O)c(O)c1 | 19 µM | 0.125 | 0.4% |  |  |
| CC(C)(C)OC(=O)[C@@H](Cc1ccc(O)c(O)c1)OC(=O)/C=C/c1ccc(O)c(O)c1 | 127 µM | 2 | 80.7% |  |  |

Further lines, with some results ahead:

| IC50 [1] | logP [3] | SMILES | inhibition at 10 µM (Jurkat [2]) | Activity (Jurkat [4]) | inhibition at 30 µM (Jurkat [4]) |
| --- | --- | --- | --- | --- | --- |
| 21 µM | 0.138 | COC(=O)[C@@H](Cc1ccc(O)c(O)c1)NC(=O)Cc1ccc(O)c(O)c1 | 23% |  |  |
| 91 µM | 1.5 | CCOC(=O)[C@@H](Cc1ccc(O)c(O)c1)OC(=O)/C=C/c1ccc(O)c(O)c1 [ETHYL ROSMARINATE] | 22.7% |  |  |
| 15 µM | 0.503 | O=C(CCc1ccc(O)c(O)c1)O[C@H](Cc1ccc(O)c(O)c1)C(=O)O | 7.6% |  |  |
| 32 µM | 0.344 | COC(=O)[C@@H](Cc1ccc(O)c(O)c1)NC(=O)CCc1ccc(O)c(O)c1 | 7.5% |  |  |
| > 500 µM | 1.52 | COC(=O)[C@@H](Cc1ccc(O)c(O)c1)NC(=O)/C=C/c1ccc(OC)c(OC)c1 | 3.5% |  |  |
| 21 µM | 0.731 | O=C(/C=C/c1ccc(O)c(O)c1)N[C@@H](Cc1ccc(O)c(O)c1)C(=O)O | 11% |  |  |
| 110 µM | 1.83 | CC(C)OC(=O)[C@@H](Cc1ccc(O)c(O)c1)OC(=O)/C=C/c1ccc(O)c(O)c1 | 86.1% |  |  |
| > 500 µM | 1.31 | COC(=O)[C@@H](Cc1ccc(O)c(O)c1)NC(=O)/C=C/c1ccc(O)c(OC)c1 | 2.2% |  |  |
| 71 µM | 1.39 | COC(=O)[C@@H](Cc1ccc(O)c(O)c1)NC(=O)/C=C/c1ccc(O)c(O)c1 | 61.6% |  |  |
| 24 µM | 0.834 | O=C(/C=C/c1ccc(O)c(O)c1)O[C@H](Cc1ccc(O)c(O)c1)C(=O)O [ROSMARINIC ACID] | 40.4% |  | 50% |
| > 500 µM |  | NC(Cc1ccc(O)c(O)c1)C(=O)O (racemic) | 0.6% |  |  |
